Measurements from ChEMBL document CHEMBL4152367, “Discovery of a Potent Thiazolidine Free Fatty Acid Receptor 2 Agonist with Favorable Pharmacokinetic Properties” (J Med Chem, 2018).
≈ marks a conversion by molar mass, not a printed value. Calls of active or inactive are those of the source. The calls are words filed in the database; no cut-off is given here.

Tests used:
[1] = target: Free fatty acid receptor 1 (Homo sapiens) (UniProt O14842); test: Antagonist activity at human FFA1 receptor expressed in HEK293 cells assessed as inhibition of linoleic acid-induced calcium flux at 10 uM by fluorimetry; format: functional, cell-based
Free fatty acid receptor 1 (Homo sapiens), sequence (O14842 whole entry): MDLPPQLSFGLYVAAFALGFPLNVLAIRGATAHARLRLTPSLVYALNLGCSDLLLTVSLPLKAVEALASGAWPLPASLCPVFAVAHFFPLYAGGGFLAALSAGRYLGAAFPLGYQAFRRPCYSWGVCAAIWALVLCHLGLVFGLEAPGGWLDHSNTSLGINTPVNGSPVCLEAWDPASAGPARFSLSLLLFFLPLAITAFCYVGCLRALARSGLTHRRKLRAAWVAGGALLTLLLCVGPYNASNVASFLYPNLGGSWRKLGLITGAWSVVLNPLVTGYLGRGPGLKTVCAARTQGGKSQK

[2] = target: T1, Free fatty acid receptor 4 (Homo sapiens) (UniProt Q5NUL3); test: Agonist activity at human FFA4 receptor expressed in HEK293 cells assessed as induction of calcium flux at 10 uM by fluorimetry; format: functional, cell-based
T1 sequence (whole entry): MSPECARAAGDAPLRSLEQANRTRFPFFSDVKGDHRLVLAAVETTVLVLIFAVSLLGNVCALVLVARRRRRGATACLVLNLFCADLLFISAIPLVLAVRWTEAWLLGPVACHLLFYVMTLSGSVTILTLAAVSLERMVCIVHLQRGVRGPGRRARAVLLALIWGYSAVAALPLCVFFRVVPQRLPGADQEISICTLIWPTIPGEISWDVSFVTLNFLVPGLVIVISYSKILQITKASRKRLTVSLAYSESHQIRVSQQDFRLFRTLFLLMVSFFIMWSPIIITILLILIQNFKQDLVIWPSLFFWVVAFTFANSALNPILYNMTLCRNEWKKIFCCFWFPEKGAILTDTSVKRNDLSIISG

[3] = target: T2, Peroxisome proliferator-activated receptor alpha (Homo sapiens) (UniProt Q07869); test: Agonist activity at human PPARalpha expressed in Escherichia coli assessed as induction of calcium flux at 10 uM by fluorimetry
T2 sequence (whole entry): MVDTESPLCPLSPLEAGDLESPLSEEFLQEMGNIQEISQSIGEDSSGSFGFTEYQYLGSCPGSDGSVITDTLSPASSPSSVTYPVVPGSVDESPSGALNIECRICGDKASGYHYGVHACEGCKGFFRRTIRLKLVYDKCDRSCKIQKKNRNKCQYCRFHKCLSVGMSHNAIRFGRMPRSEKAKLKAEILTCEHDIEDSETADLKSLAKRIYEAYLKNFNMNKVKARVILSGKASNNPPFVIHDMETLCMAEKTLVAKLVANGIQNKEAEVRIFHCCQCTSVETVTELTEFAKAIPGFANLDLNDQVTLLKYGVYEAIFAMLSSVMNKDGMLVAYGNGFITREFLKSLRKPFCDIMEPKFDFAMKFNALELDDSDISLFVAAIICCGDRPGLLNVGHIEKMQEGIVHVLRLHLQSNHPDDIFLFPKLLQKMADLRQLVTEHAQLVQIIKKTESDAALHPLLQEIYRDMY

[4] = target: T2, Peroxisome proliferator-activated receptor alpha (Homo sapiens); test: Antagonist activity at human PPARalpha expressed in Escherichia coli assessed as inhibition of […]-induced calcium flux at 10 uM by alpha screen assay
[5] = Octanol/PBS buffer partition co-efficient, log D of the compound at pH 7.4 after 24 hrs by HPLC analysis; format: physicochemical
[6] = Aqueous solubility of the compound in PBS buffer at pH 7.4 after 24 hrs by HPLC analysis; format: physicochemical
[7] = Chemical stability of the compound in FaSSIF after 2 hrs; format: physicochemical; conditions: read-out: Stability
How it was run: (§1)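 Simulated-fluid stability: 50 µM compound in FaSSIF or FaSSGF (from 10 mM DMSO stock), shaken at 37 °C for 0 and 120 min. Quenched with acetonitrile containing 0.5% HCOOH, centrifuged, supernatant by HPLC. Stability from peak area relative to the 0 min sample; duplicates, mean reported.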

[8] = Chemical stability of the compound in FaSSGF after 2 hrs; format: ADME, physicochemical; conditions: read-out: Stability; how it was run: as §1
[9] = Volume of distribution in Balb/c mouse at 5 mg/kg, iv by HPLC-MS/MS analysis; format: ADME, organism-based; conditions: in vivo
How it was run: (§2)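 Balb/c mice dosed at 5 mg/kg iv or 10 mg/kg po. Plasma concentrations over time used to derive t1/2, AUC0–∞, Vd and total clearance (iv), and tmax, Cmax, AUC0–∞ and oral bioavailability (po).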

[10] = Total clearance in Balb/c mouse at 5 mg/kg, iv by HPLC-MS/MS analysis; format: ADME, organism-based; conditions: in vivo; how it was run: as §2
[11] = Oral bioavailability in Balb/c mouse at 10 mg/kg by HPLC-MS/MS analysis; format: ADME, organism-based; conditions: in vivo; how it was run: as §2

With `Cc1noc(C)c1-c1ccc(C(=O)N2[C@@H](c3ccccc3Cl)SC[C@H]2C(=O)O)cc1` the inhibition [1] was “inactive”, the Activity [2] was “inactive” and the Activity [3] was “inactive”. The inhibition [4] was “inactive”, the logD at 24 h [5] was 0.94 and the solubility at 24 h [6] was 182 µM (≈ 80.6 µg/mL). The remaining at 2 h [7] was 95%, the remaining at 2 h [8] was 100% and the Vd [9] was 4.05 L/kg. It also gave a clearance [10] of 20.3 mL/min/kg and a bioavailability [11] of 32%.
